Screens (PubChem BioAssay)
Shown are actives, neighbours in structure and some others; about 2.3% of the full set was active somewhere.
TAAR1 ag – human TAAR1 agonism; CHO RD-HGA16 TAAR1, Fluo-8 calcium fluorescence; vehicle wells 0%, saturating PEA agonist 100%; activation, % at 3 µM; AID 624467; hit rate 0.99% among 360,000; Q96RJ0;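 active means activation above the mean activation of all test compounds in the run plus 3 SD, cut at about 38% in these data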
Target sequence (Q96RJ0 whole entry, looked up): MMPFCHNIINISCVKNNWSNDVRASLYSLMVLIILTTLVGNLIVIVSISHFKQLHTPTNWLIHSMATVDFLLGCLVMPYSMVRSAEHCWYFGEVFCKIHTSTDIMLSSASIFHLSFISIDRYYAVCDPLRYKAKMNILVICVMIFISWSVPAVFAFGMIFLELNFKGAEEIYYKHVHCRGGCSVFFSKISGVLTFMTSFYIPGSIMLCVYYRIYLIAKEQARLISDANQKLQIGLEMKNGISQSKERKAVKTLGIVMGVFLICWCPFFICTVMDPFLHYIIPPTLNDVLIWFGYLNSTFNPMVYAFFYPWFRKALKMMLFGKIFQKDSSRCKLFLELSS
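Test system: RD-HGA16 (CHO) cells co-expressing Gα16 and hTAAR1 / Benchmarks: DMSO vehicle as 0%, PEA at EC100 as 100% / Repeats: no replicates (n 1) / Measure: % activation from peak over basal fluorescence ratio, DMSO-to-PEA scaled / Timing: 17-24 h plating, Fluo-8 75 min 37 °C, 30 min RT / Technique: kinetic Fluo-8 calcium fluorescence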
V1aR counter – activates human V1a receptor in oxytocin agonist counter-screen; AID 2797; activation, % at 3 µM; hit rate 0.25% among 320,000; CHO-V1R cells, Fluo-8 calcium fluorescence, agonist mode; 0% DMSO, 100% 3 nM vasopressin;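 active means activation above the mean activation of all tested compounds plus 3 SD, per screening run, cut at about 20% in these data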;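 further: signal is peak over basal fluorescence ratio across a 100 second FLIPR read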
TAAR1 antag – antagonists of human TAAR1; inhibition, % at 3 µM; AID 624466; CHO RD-HGA16 TAAR1, Fluo-8 calcium fluorescence, antagonist; hit rate 1.5% among 360,000;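 active means inhibition above a per-plate cutoff, the mean inhibition of test compounds on that plate plus 3 SD, cut at about 49% in these data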;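 further: 0% = DMSO plus EC80 beta-PEA response and 100% = DMSO alone without agonist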
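Test system – hTAAR1-expressing CHO RD-HGA16 cells, Gα16-coupled · Reagent – β-PEA at EC80 concentration, post-compound challenge · Compound dosing – 3 µM, single point · Timing – 140 s kinetic read after compound, 140 s after agonist · Detection – Fluo-8 intracellular calcium dye fluorescence, real-time kinetic reads · Control set – DMSO and EC80 PEA controls · Repeats – n of 1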
OXTR ag – human OXTR agonism | P30559 | CHO-OTR cells, Fluo-8 calcium fluorescence; normalized: DMSO 0%, oxytocin 100% | activation, % at 3 µM | hit rate 0.32% among 320,000 | AID 2435;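 active means activation above the mean of all tested compounds plus 3 SD, cutoff set per screening run, cut at about 20% in these data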;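 further: peak over basal fluorescence ratio from a 100 s FLIPR kinetic read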
Target sequence (P30559 whole entry, looked up): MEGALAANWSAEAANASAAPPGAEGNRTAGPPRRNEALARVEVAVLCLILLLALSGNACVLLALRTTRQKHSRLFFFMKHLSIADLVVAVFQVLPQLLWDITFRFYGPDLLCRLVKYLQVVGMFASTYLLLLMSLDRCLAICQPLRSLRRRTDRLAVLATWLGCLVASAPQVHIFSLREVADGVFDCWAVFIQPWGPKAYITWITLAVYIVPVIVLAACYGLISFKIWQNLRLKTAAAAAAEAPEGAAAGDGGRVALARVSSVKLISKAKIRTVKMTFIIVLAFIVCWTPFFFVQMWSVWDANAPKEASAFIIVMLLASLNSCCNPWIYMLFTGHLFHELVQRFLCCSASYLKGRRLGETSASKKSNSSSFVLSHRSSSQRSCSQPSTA
OXTR potentiate – potentiators of human oxytocin receptor; activation, % at 3 µM; CHO-OTR cells, Fluo-8 calcium fluorescence, potentiator mode; 0% = oxytocin EC15, 100% = EC100; hit rate 0.061% among 320,000; AID 2445;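 active means activation above that plate's cutoff, the mean activation of tested compounds plus 3 SD, cut at about 6.6% in these data, passing the limit was not always enough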;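 further: 100% uses oxytocin at 75 nM as the full agonist control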
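Material: human OTR in CHO cells. Compound: 3.0 µM, one dose. Timing: compound 6 min at room temperature before oxytocin, 100 s read. Evaluation: % activation of max/min ratio relative to oxytocin controls. Replication: single well per compound, singlicate. Signal: Fluo-8 calcium dye fluorescence.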
OXTR agonist cf – human OXTR agonism, confirmation; shares compounds with OXTR ag; CHO-OTR cells, Fluo-8 calcium fluorescence, agonist; activation, % at 3 µM; hit rate 20% among 390; AID 434963;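 active means mean activation above about 20% derived from the earlier single-dose screen, limit read from the data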;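 further: peak over minimum fluorescence ratio per well during a 100 second FLIPR read; 0% = DMSO alone and 100% = oxytocin high control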
V1R ag counter 3x – activates V1a receptor in oxytocin agonist counter-screen | CHO-V1R cells, Fluo-8 calcium fluorescence | AID 434991 | shares compounds with OXTR ag | activation, % at 3 µM | hit rate 10% among 390;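 active means mean activation over triplicate exceeds the hit threshold set in the earlier primary screen, cut at about 20% in these data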;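 further: peak over basal fluorescence ratio within a 100 second read; 0% = DMSO alone and 100% = 3 nM vasopressin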
Starred values were filed as active, the others as inactive; / = not tested or not shown; ! = repeats disagree.

SMILES	TAAR1 ag	V1aR counter	TAAR1 antag	OXTR ag	OXTR potentiate	OXTR agonist cf	V1R ag counter 3x
COc1ccccc1-c1cc(NC=O)c2ncc(-c3cccc(C(F)(F)F)c3)n2c1	5.0	/	24.4	/	/	/	/
O=C(CCN1CCN(Cc2ccccc2)CC1)Nc1ccc(OCc2ccccc2)cc1	19.1	14.6	-8.5	22.2*	-12.4	11.2	7.8
CCCCOCC1CN(CCCC)S(=O)(=O)c2c(cccc2Sc2ccc(SC)cc2)O1 (stereo not drawn)	1.2	/	-31.0	/	/	/	/
Cc1c2ccccc2nc2c(F)c(NC(C)C)c(F)c(F)c12	5.7	10.6	16.7	20.4*	-5.6	51.4*	66.0*
CN1CCN(CCCN2c3ccccc3Sc3ccc(Cl)cc32)CC1	15.1	10.5	-4.4	24.9*!	-17.0	10.9	2.6
CCOC(=O)Cc1csc(NC(=O)CSc2nnnn2-c2ccc(CC)cc2)n1	0.7	5.8	5.0	9.9	-7.6	/	/
CCOc1cccc(C2C(C(=O)c3ccco3)=C(O)C(=O)N2c2nnc(C)s2)c1 (stereo not drawn)	15.8	2.5	6.6	1.1	-7.4	/	/
Nc1cc(=O)[nH]c(SCc2ccc(Cl)cc2Cl)n1	9.1	13.6	-11.2	21.6*	-22.2	11.2	9.8
COc1ccc(C(c2nnnn2C2CCCC2)N2CCc3ccccc3C2)cc1OC (stereo not drawn)	22.1	/	-9.4	/	/	/	/
COc1ccc(CN2C(=O)C(CC(=O)NCCc3ccccn3)CC(C(=O)N3CCOCC3)=C2C)cc1 (stereo not drawn)	2.2	/	-8.6	/	/	/	/
CCCc1nnc(NC(=O)C23CC4CC(CC(C4)C2)C3)s1	0.4	/	-15.4	/	/	/	/
CCC(C)N1C(=O)/C(=C/c2c(NCCCOC(C)C)nc3c(C)cccn3c2=O)SC1=S (stereo not drawn)	9.9	18.3	12.7	20.7*	-6.9	37.4*	84.9*
COCCCNC(=S)N1CCC(NC(=O)Nc2ccc(C)cc2)CC1	6.7	1.1	8.0	0.4	-0.1	/	/
O=C(CCc1cn(Cc2ccc(F)cc2)c2ccccc12)N1CCOCC1	5.4	5.1	-2.6	19.6*	-24.0	-0.8	0.2
COc1ccc(CN(C(=O)c2snc(C(N)=O)c2N)C(C)C(=O)NCc2ccc(F)cc2)cc1 (stereo not drawn)	14.3	8.4	19.5	4.5	-12.0	/	/
O=S1(=O)CC(N2CCC(c3ccccc3)CC2)CN1Cc1cn(Cc2ccc(C(F)(F)F)cc2)nn1 (stereo not drawn)	9.7	/	36.7	/	/	/	/
Cn1c(C(=O)N2CCN(c3ccc(Cl)cc3)CC2)cc2c(=O)[nH]c3ccccc3c21	18.4	4.5	10.8	1.0	-23.6	/	/
O=C(CN1CCN(CC(=O)Nc2ccc(OCc3ccccc3)cc2)CC1)Nc1ccc(F)cc1	/	14.8	/	21.5*	-12.4	9.4	8.5
COc1ccc(C(C)(O)c2nc(-c3ccoc3)cs2)cc1 (stereo not drawn)	0.7	/	-5.9	/	/	/	/
CN[C@H]1CC[C@@H](c2ccc(Cl)c(Cl)c2)c2ccccc21	52.5*	9.2	50.9*!	21.1*!	-19.3	2.9	6.3
Cc1ccccc1-c1ccc2c(c1)[C@@H]1C[C@H]3[C@@H](CN1CC2)[C@H](C)ON3C	2.0	/	-34.6	/	/	/	/
O=C(OCC(=O)N1CCCC1)c1cc(F)c(F)cc1Cl	-1.0	-0.7	0.6	-0.6	-6.7	/	/
NC(=O)c1c(NC(=O)c2ccncc2)sc2c1CCCCCC2	29.6	12.6	9.3	24.2*	-8.2	14.4	21.1*
COc1ccc(CCn2c(C(C)C)nc3c(c(=O)c4ccccc4n3C)c2=O)cc1	/	10.2	/	30.2*	-19.1	-0.2	13.2
O=C(Nc1cc2c3c(c1)CC(=O)N3CCC2)c1ccccc1Br	2.0	-0.6	-31.0	-0.1	1.0	/	/
SMILES	TAAR1 ag	V1aR counter	TAAR1 antag	OXTR ag	OXTR potentiate	OXTR agonist cf	V1R ag counter 3x
COc1ccc(C(=O)CSc2nnc(CNc3ccc(C)cc3C)o2)cc1	15.4	11.1	-0.7	24.7*	-22.0	1.8	3.1
CCCCCCCCCC(=O)NNC(=O)c1c(O)c2ccccc2n(CC)c1=O	5.2	0.2	4.5	0.7	0.8	/	/
Cc1ccc(-c2nn(-c3ccccc3)cc2C2CC(c3cccs3)=NN2C(=O)CCCC(=O)O)cc1 (stereo not drawn)	12.9	18.7	20.3	23.1*	-11.8	7.4	2.5
O=C(Cc1cccs1)NNC(=O)c1ccccc1Cl	2.1	-0.1	14.9	0.3	3.2	/	/
CC(C)(C)OC(=O)N1CCC2CCN(S(=O)(=O)c3ccccc3)CC21 (stereo not drawn)	0.4	/	-14.2	/	/	/	/
Cc1ccc(OCCNc2cc(N3CCN(CCO)CC3)ccc2[N+](=O)[O-])cc1C	25.9	12.8	7.8	22.7*	-10.2	4.4	0.8
COC(=O)[C@@]1(Sc2ccc(C)cc2)CC(=O)N(c2ccc(Cl)cc2)[C@@H]1c1ccccc1	1.1	/	47.7	/	/	/	/
C=CC[C@@H](CC(=O)N(CCO)Cc1ccccc1)C(=O)N[C@H](COC(=O)[C@@H](CC=C)Cc1ccc(F)cc1)C(C)(C)C	7.4	0.4	18.9	-2.5	-8.7	/	/
O=C(Nc1cccc(Br)c1)c1ccc(Cl)c(S(=O)(=O)N2CCOCC2)c1	29.6	14.7	73.0*	23.6*	-13.6	10.4	10.0
Cc1cccc2sc(NC(=O)CCNS(=O)(=O)c3cccc4nonc34)nc12	30.1	13.1	28.5	20.1*	-11.7	3.8	3.4
CN1CCN(c2ccccc2NC(=O)c2ccc(-c3cccc([N+](=O)[O-])c3)o2)CC1	7.1	0.0	27.4	-1.2	6.7	/	/
Cc1ccc2nc(-c3ccc(Cl)cc3)c(Cc3ccsc3)n2c1	-1.4	/	-5.8	/	/	/	/
Cc1nnc(NC(=O)c2cccc(S(=O)(=O)N(C)c3cccc(Cl)c3)c2)s1	-1.7	0.5	-1.3	-1.1	-5.2	/	/
COc1cccc(C(=O)Nc2ccc(Oc3nnc(-c4ccccc4)c4ccccc34)cc2)c1	1.1	/	-3.6	/	/	/	/
CC1=C/C(=N\OS(=O)(=O)c2ccccc2)C(C)=CC1=O	/	11.2	/	19.9*	-21.6	9.1	11.3
Cc1cccc(C(=O)NNC(=O)CCCCC(=O)NNC(=O)c2cccc(C)c2)c1	4.8	2.1	-22.6	-0.5	-16.4	/	/
CC1=NN2C(=N)/C(=C\c3cc(C)n(Cc4ccccc4)c3C)C(=O)N=C2S1	3.0	8.3	-4.0	21.8*	-19.5	4.0	8.4
Cc1ccc(COn2c(-c3ccc(Cl)cc3)nc3ccc([N+](=O)[O-])cc32)cc1	34.3	0.2	27.1	1.0	-1.4	/	/
COc1ccc(C(=O)Nc2ccc(N3CCN(C(C)=O)CC3)cc2)cc1[N+](=O)[O-]	-0.5	-0.5	-9.1	24.6*	-11.5	0.6	0.3
